# Screening data deposited in PubChem by Sanford-Burnham Center for Chemical Genomics.
# Shown are actives, neighbours in structure and some others; about 0.77% of the full set was active somewhere.
# mIAP activ: mouse IAP activation. AID 2805. activation factor at 10 µM. 330,000 tested, 0.24% active. muIAP, CDP-Star luminescence, 30 min; active compounds read high; 1 = vehicle-only enzyme signal, 0 = enzyme-free wells;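 active means activation factor of at least 2 at 20 µM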
#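 Assay system: mouse IAP enzyme; Reagent: CDP-Star chemiluminescent phosphatase substrate; Compound: DMSO-dissolved test compounds; Incubation: 30 min, room temperature; Technique: luminescence from enzymatic CDP-Star hydrolysis; Controls: DMSO-only wells and no-enzyme negative control.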
# mIAP inh: blocks mouse intestinal alkaline phosphatase. inhibition, % at 10 µM. purified mouse IAP, CDP-Star luminescence, 30 min. 330,000 tested, 0.2% active;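 active means inhibition of at least 40% at 10 µM in the primary screen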;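 further: plate controls were DMSO with enzyme for no effect and no enzyme wells for full effect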
# hIAP activ: human IAP activation; purified human IAP, CDP-Star luminescence, 30 min; active compounds read high; 1 = vehicle-only enzyme, 0 = enzyme-free background; activation factor at 10 µM; 330,000 tested, 0.16% active; AID 2524;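 active means activation factor of the enzyme at least 2-fold when tested at 20 µM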
# Target sequence (P09923 whole entry, looked up): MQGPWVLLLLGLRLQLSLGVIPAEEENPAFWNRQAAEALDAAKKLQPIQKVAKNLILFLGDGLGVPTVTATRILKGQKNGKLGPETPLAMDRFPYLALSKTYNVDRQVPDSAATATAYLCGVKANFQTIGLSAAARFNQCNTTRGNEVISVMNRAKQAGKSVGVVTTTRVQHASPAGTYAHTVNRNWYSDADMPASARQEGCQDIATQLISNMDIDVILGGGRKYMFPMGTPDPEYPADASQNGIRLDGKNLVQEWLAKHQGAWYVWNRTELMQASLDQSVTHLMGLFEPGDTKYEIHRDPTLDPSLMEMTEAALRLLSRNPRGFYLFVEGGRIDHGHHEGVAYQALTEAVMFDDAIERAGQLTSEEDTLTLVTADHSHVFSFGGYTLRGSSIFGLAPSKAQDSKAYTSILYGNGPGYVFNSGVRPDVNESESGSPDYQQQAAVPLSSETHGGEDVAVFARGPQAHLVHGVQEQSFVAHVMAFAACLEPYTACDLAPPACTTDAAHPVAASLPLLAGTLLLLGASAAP
# bIAP inhibitor: blocks bovine intestinal alkaline phosphatase activity; purified bovine IAP, CDP-star luminescence, 30 min; inhibition, % at 20 µM; 190,000 tested, under 10 active;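 active means over 50% inhibition of intestinal alkaline phosphatase at 20 µM in the single-dose screen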
#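 System: purified bovine intestinal alkaline phosphatase (IAP) enzyme; Input: IAP diluted 1/65,000,000 in the well; Measured by: CDP-star luminescence signal; Compound dosing: 20 µM single dose; Incubation: 30 min reaction at room temperature.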
# hIAP inh: human IAP inhibition; P09923; purified IAP, CDP-Star luminescence, 30 min; inhibition, % at 10 µM; 330,000 tested, 0.12% active; AID 2544;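 active means inhibition reaching a set limit with compound at 10 µM in the primary screen, cut at about 35% in these data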;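 further: plate controls were DMSO wells with enzyme for no effect and no-enzyme buffer wells for full effect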
# bIAP act: increases bovine intestinal alkaline phosphatase activity; purified bovine IAP, CDP-star luminescence, 30 min; active compounds read high; fold of DMSO-control signal, blank-subtracted; activation factor at 20 µM; 200,000 tested, 0.17% active;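 active means activation factor of 2 or more at 20 µM, a signal rise over negative controls twice the positive control's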
# hIAP act confirm: human IAP activation confirmation; shares compounds with hIAP activ; purified IAP, CDP-Star luminescence, 30 min; active compounds read low; activation (%Activity, negative = activation), % at 8.3 µM; 880 tested, 10% active;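 active means at least twofold enzyme activation in any of six single-dose repeats, which the averaged readout prints as negative percent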
# * marks the source's active call; other numbers are inactive results; · = no result given.
SMILES,mIAP activ,mIAP inh,hIAP activ,bIAP inhibitor,hIAP inh,bIAP act,hIAP act confirm
O=C(c1ccc2c(=O)n(Cc3ccc(Cl)cc3)c(=S)[nH]c2c1)N1CCOCC1,0.905,9.5,1.15,·,-15.0,·,·
COc1cccc(CN2CCC(n3nccc3NC(=O)CCCc3ccccc3)CC2)c1,1.66,-66.1,3.28*,·,-228.4,·,-17.4
S=c1[nH]nc(-c2ccco2)n1-c1ccccc1Cl,1.16,-16.2,0.922,2.8,7.8,1,·
O=C1C2CC=CCC2C(=O)N1c1n[nH]c(-c2ccccc2)n1 (stereo unspecified),0.975,2.5,0.08,·,92.0*,0.1,-46.0
Cc1cc(-n2c(SCC(=O)NCCC3=CCCCC3)nc3n[nH]c(C)c3c2=N)ccc1Cl,1.21,-21.2,2.06*,·,-105.6,·,-29.5
CN(Cc1ccccc1)C(=O)c1ccc(NC(=O)C2CCCN(C(=O)OC(C)(C)C)C2)cc1 (stereo unspecified),1.08,-7.6,0.929,·,7.1,·,·
CNC(=O)c1[nH]cnc1C(=O)Nc1ccccn1,0.867,13.3,2.1*,-50.7,-110.4,1.5,-17.9
Cc1nc2c3cnn(-c4ccccc4)c3ncn2n1,1.01,-1.4,0.272,13.5,72.8*,0.9,4.0
CC(Sc1ccc(Cl)cc1)C(=O)NNC(=O)c1ccccc1O (stereo unspecified),0.821,17.9,2.48*,·,-147.5,·,-20.4
CCCCCC(=O)Nc1ccc(Cl)cn1,1.21,-20.8,0.303,-2.1,69.7*,1,-32.5
COc1ccc(F)cc1S(=O)(=O)n1nc(C)cc1C,0.975,2.5,0.604,·,39.6*,·,-61.6
Cc1ccc(S(=O)(=O)NCC(=O)N/N=C/c2ccccc2O)cc1,0.712,28.8,2.18*,-44.8,-117.7,1.4,-63.1
COc1ccccc1CNC(=O)Cn1nc(C)c([N+](=O)[O-])c1C,0.961,3.9,0.628,·,37.2*,·,-59.1
CCN(CC)S(=O)(=O)c1ccc(/C=C/C(=O)OCC(=O)N(C(C)C)C(C)C)cc1,1.01,-1.1,0.971,-8.8,2.9,1.1,·
Cc1ccc(CN2CCC(C(=O)Nc3cccc(-c4cccc(F)c4)c3)CC2)o1,2.42*,-142.4,2.21*,·,-121.5,·,2.3
Cc1nnc(NC(=O)C2CC(=O)N(c3ccc4c(c3)OCCO4)C2)s1 (stereo unspecified),1.01,-0.9,1.02,·,-1.9,·,·
Cc1cc(NCCCn2ccnc2)n2nc(-c3ccc(F)cc3)cc2n1,1.02,-1.8,1.22,-44.4,-21.7,1.4,·
O=C1/C(=C\c2ccc(O)cc2)SC(=S)N1Cc1ccccc1,0.777,22.3,0.63,·,37.0*,·,1.7
O=C(COC(=O)/C=C/c1ccc([N+](=O)[O-])cc1)Nc1ccc2[nH]c(=O)[nH]c2c1,0.885,11.5,1.24,·,-24.2,·,·
Cc1cc(C)c2nc(N3CCCC(C(=O)NC4CCCC4)C3)sc2c1 (stereo unspecified),1.1,-9.6,0.833,·,16.7,·,·
COC(=O)c1cc(C#N)c(Oc2ccccc2OC)nc1C,0.949,5.1,0.638,3.6,36.2*,1,20.0
Cc1ccc(N(CC(O)CN2C(=O)NC(C)(C)C2=O)S(=O)(=O)c2ccc([N+](=O)[O-])cc2)cc1 (stereo unspecified),0.919,8.1,0.611,·,38.9*,·,17.7
C[C@@H]1CN([C@H](C)CO)C(=O)Cc2cc(NS(=O)(=O)c3ccc(Cl)cc3)ccc2O[C@H]1CN(C)Cc1ccc(C(F)(F)F)cc1,0.959,4.1,1.02,·,-2.0,·,·
Cc1ccc(S(=O)(=O)Nc2ccc3c(c2)CC(=O)N([C@H](C)CO)C[C@@H](C)[C@H](CN(C)S(=O)(=O)c2ccccc2)O3)cc1,0.973,2.7,1.07,·,-6.6,·,·
COc1ccc(N(C(=O)c2ccn[nH]2)C(C(=O)NC2CCCC2)c2ccc(F)cc2)cc1 (stereo unspecified),1.51,-51.4,2.48*,·,-147.7,·,2.6
SMILES,mIAP activ,mIAP inh,hIAP activ,bIAP inhibitor,hIAP inh,bIAP act,hIAP act confirm
COc1ccc(CN2C[C@H](Cc3ccccc3)[C@@H](CC(=O)Nc3ccccc3)C2=O)cc1,1.24,-24.1,0.859,·,14.1,·,·
CCOc1ncccc1C(=O)Nc1ccc2c(c1)OCCCO2,1.02,-2.3,0.97,·,3.0,·,·
O=C(N/N=C/c1ccccc1O)C(=O)Nc1ccccn1,0.812,18.8,2.05*,-35.7,-105.0,1.4,8.8
Cn1nccc1C(=O)N1CCN(c2ccccc2F)CC1,1.02,-2.5,0.535,·,46.5*,·,5.7
CC(C)OC(=O)c1sc2nc(-c3ccccc3)ccc2c1N,1.22,-22.2,1.34,-9.8,-33.9,1.1,·
Cc1ccc(C(=O)/C=C/c2cc(Br)cc(Br)c2O)o1,0.914,8.6,0.77,·,23.0,·,·
COc1cc(CN2CCC(n3nccc3NC(=O)CCCc3ccccc3)CC2)ccc1F,1.72,-71.6,2.01*,·,-100.9,·,40.7
COc1ccc(NC(=O)CSCC(=O)Nc2ccc(C)c(S(=O)(=O)N3CCCCCC3)c2)cc1,1.14,-13.7,0.995,·,0.5,·,·
N#CCN1C(=S)N=C(Nc2cccc(Cl)c2)C12CCCCC2,1.13,-12.8,2.06*,-2.4,-105.7,1,-55.5*
CC(C)(C)OC(=O)N1CCC(NC(=O)c2[nH]cnc2C(=O)Nc2ccon2)CC1,0.834,16.6,2.75*,·,-174.5,·,37.0
O=C(Cc1ccccc1)NNC(=S)Nc1ccccc1,0.929,7.1,2.18*,-33.4,-117.7,1.3,9.3
CC12CCC(C(=O)Nc3nc4ccccc4s3)(OC1=O)C2(C)C (stereo unspecified),0.987,1.3,1.05,4.1,-5.1,1,·
O=C(Nc1cccc(-c2cccc(F)c2)c1)C1CCN(Cc2ccco2)CC1,1.12,-11.8,2.29*,·,-128.9,·,-8.9
O=S(=O)(O)c1cc(O)ccc1O,0.744,25.6,1.23,·,-23.1,·,·
Cn1c(/C(C#N)=C(\O)c2ccc(Br)s2)nc2ccccc21,0.952,4.8,0.53,·,47.0*,·,27.4
O=C(CN1CCCC1)Nc1ccc(F)cc1,0.917,8.3,0.993,6.3,0.7,0.9,·
O=C1C2C3C=CC(C3)C2C(=O)N1c1n[nH]c(-c2cccnc2)n1 (stereo unspecified),1.02,-1.7,0.337,16.9,66.3*,0.8,-82.5*
CSc1ccc(S(=O)(=O)Nc2ccc(S(=O)(=O)Nc3ccc(C)cc3)cc2)cc1,0.947,5.3,0.832,3.8,16.8,1,·
CCN(CC(=O)NC(c1ccccc1)c1ccccc1)Cc1nc2ccccc2c(=O)[nH]1,1.65,-65.0,2.13*,-142.0,-112.8,2.4*,-64.9
CCN(CCn1cccn1)C(=O)CC1C(=O)NCCN1CCc1ccccc1 (stereo unspecified),0.936,6.4,1.13,·,-13.1,·,·
Cc1cccc(C)c1NC(=O)CNC(=O)c1ccc2c(c1)NC(=O)CS2,0.963,3.7,0.992,·,0.8,·,·
